Measurements as given in ChEMBL document CHEMBL4270633, “Discovery of novel vinyl sulfone derivatives as anti-tumor agents with microtubule polymerization inhibitory and vascular disrupting activities” (Eur J Med Chem, 2018).
Calls of active or inactive are those of the source. The calls are words filed in the database; no cut-off is given here.

Columns and labels:
K562 [1] = assay: Cell cycle arrest in human K562 cells assessed as accumulation at G1 phase at 0.02 uM after 48 hrs by propidium iodide staining based flow cytometry (reference value: 41.08%); format: functional
K562 [2] = assay: Induction of apoptosis in human K562 cells at 0.01 uM after 48 hrs by Annexin V-FITC/propidium iodide staining based flow cytometry (reference value: 1.46%)
K562 [3] = assay: Cell cycle arrest in human K562 cells assessed as accumulation at G2 phase at 0.005 uM after 48 hrs by propidium iodide staining based flow cytometry (reference value: 9.51%); format: functional
K562 [4] = assay: Cell cycle arrest in human K562 cells assessed as accumulation at S phase at 0.005 uM after 48 hrs by propidium iodide staining based flow cytometry (reference value: 49.41%); format: functional
K562 [5] = assay: Cell cycle arrest in human K562 cells assessed as accumulation at G1 phase at 0.005 uM after 48 hrs by propidium iodide staining based flow cytometry (reference value: 41.08%); format: functional
K562 [6] = assay: Induction of apoptosis in human K562 cells at 0.02 uM after 48 hrs by Annexin V-FITC/propidium iodide staining based flow cytometry (reference value: 1.46%); format: functional
Outline: (§1)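 K562 cells treated 48 h at 0, 0.05, 0.1, 0.2 µM or 0, 0.005, 0.010, 0.020 µM. Washed in PBS, resuspended in Annexin V binding buffer and stained 15 min in the dark. Early plus late apoptotic fractions quantified by flow-cytometric quadrant analysis.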

K562 [7] = assay: Cell cycle arrest in human K562 cells assessed as accumulation at G2 phase at 0.01 uM after 48 hrs by propidium iodide staining based flow cytometry (reference value: 9.51%); format: functional
HepG2 = assay: Antiproliferative activity against human HepG2 cells after 72 hrs by MTT assay; format: functional, cell-based; details: HepG2, 72 h
Outline: (§2)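 Cells seeded and held 24 h at 37 °C, 5% CO2, then exposed to a concentration series in medium with 0.1% DMSO for 72 h. MTT (5 mg/mL in PBS) added for 4 h and OD read at 490 nm. IC50 taken from dose-response curves; mean ± SD of at least three independent experiments.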

K562 [8] = assay: Cell cycle arrest in human K562 cells assessed as accumulation at G2 phase at 0.02 uM after 48 hrs by propidium iodide staining based flow cytometry (reference value: 9.51%); format: functional
K562 [9] = assay: Cell cycle arrest in human K562 cells assessed as accumulation at G1 phase at 0.01 uM after 48 hrs by propidium iodide staining based flow cytometry (reference value: 41.08%); format: functional
K562 [10] = assay: Induction of apoptosis in human K562 cells after 48 hrs by Annexin V-FITC/propidium iodide staining based flow cytometry; format: functional, cell-based; outline: as §1
HUVEC = assay: Antivascular activity against HUVEC assessed as reduction in wound closure after 24 hrs by phase contrast microscopic method; format: functional, cell-based; details: Homo sapiens
Outline: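 Scratch wounds made with a sterile 200 µL pipette tip, then treated at 0.05, 0.10, 0.20 µM or 0.005, 0.010, 0.020 µM. Phase-contrast images taken at 0 h and 24 h after treatment.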

A549 = assay: Antiproliferative activity against human A549 cells after 72 hrs by MTT assay; format: functional, cell-based; details: A549, 72 h; outline: as §2
K562 [11] = assay: Induction of apoptosis in human K562 cells at 0.005 uM after 48 hrs by Annexin V-FITC/propidium iodide staining based flow cytometry (reference value: 1.46%); format: functional; outline: as §1
K562 [12] = assay: Antiproliferative activity against human K562 cells at 1 uM after 72 hrs by MTT assay; format: functional, cell-based
K562 [13] = assay: Cell cycle arrest in human K562 cells assessed as accumulation at S phase at 0.02 uM after 48 hrs by propidium iodide staining based flow cytometry (reference value: 49.41%); format: functional
K562 [14] = assay: Disruption of microtubule network in human K562 cells at 0.005 to 0.02 uM after 24 hrs by DAPI staining based immunofluorescent microscopic method; format: cell-based
Outline: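 K562 cells exposed for 24 h to 0.1% DMSO vehicle or to 0.05, 0.10, 0.20 µM or 0.005, 0.010, 0.020 µM. Fixed in 4% paraformaldehyde, blocked with goat serum 20 min at room temperature, then anti-α-tubulin antibody 2 h at 37 °C. Fluorescent antibody staining, DAPI nuclear counterstain, fluorescence microscopy.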

[15] = Inhibition of porcine brain tubulin polymerization after 30 mins by spectrophotometric method; set-up: species or system Sus scrofa
Outline: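 Purified tubulin (2 mg/mL) in PEM buffer (80 mM PIPES pH 6.9, 0.5 mM EGTA, 2 mM MgCl2, 15% glycerol), preincubated on ice with compound or DMSO vehicle, then GTP added. Absorbance at 340 nm followed at 37 °C for 30 min. IC50 derived from area under the polymerization curve.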

H22 [16] = assay: Antitumor activity against mouse H22 cells implanted in ICR mouse assessed as tumor growth inhibition at 30 mg/kg, iv administered once daily for 21 consecutive days relative to control; format: functional; details: read-out: TGI
Outline: (§3)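 Male ICR mice, five weeks old, inoculated s.c. in the right flank with 1 × 10^6 H22 cells. After one day, randomized into groups of six. Given i.v. 15 or 30 mg/kg daily for 21 days in 10% DMF/2% Tween 80/88% saline, or 8 mg/kg every 2 days; vehicle control given i.v. Tumors excised and weighed; inhibition (%) = (1 − treated/control mean tumor weight) × 100.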

H22 [17] = assay: Antitumor activity against mouse H22 cells implanted in ICR mouse assessed as tumor growth inhibition at 15 mg/kg, iv administered once daily for 21 consecutive days relative to control; format: functional; details: read-out: TGI; outline: as §3
K562 [18] = assay: Antiproliferative activity against human K562 cells after 72 hrs by MTT assay; format: functional, cell-based; details: K562, 72 h; outline: as §2
K562 [19] = assay: Cell cycle arrest in human K562 cells assessed as accumulation at S phase at 0.01 uM after 48 hrs by propidium iodide staining based flow cytometry (reference value: 49.41%); format: functional

Compound COc1ccc(/C=C\c2cc(OC)c(OC)c(OC)c2)cc1O [COMBRETASTATIN A4] has an Activity (K562 [1]) of 56.51%, an Activity (K562 [2]) of 53.05% and an Activity (K562 [3]) of 13.84%. For the same compound, the Activity (K562 [4]) was 40.02%, the Activity (K562 [5]) was 46.14% and the Activity (K562 [6]) was 63.05%. For the same compound, the Activity (K562 [7]) was 22.59%, the IC50 (HepG2) was 12 nM and the Activity (K562 [8]) was 24.95%. The Activity (K562 [9]) was 61.16%, the Activity (K562 [10]) was “Dose-dependent effect” and the Activity (HUVEC) was “Dose-dependent effect”. For the same compound, the IC50 (A549) was 37 nM, the Activity (K562 [11]) was 25.28% and the Activity (K562 [12]) was “Active”. The Activity (K562 [13]) was 18.54%, the Activity (K562 [14]) was “Active” and the IC50 [15] was 2170 nM. The inhibition in vivo at 30 mg/kg (H22 [16]) was 56.7%, the inhibition in vivo at 15 mg/kg (H22 [17]) was 45% and the IC50 (K562 [18]) was 21 nM. It also gave an Activity (K562 [19]) of 16.25%.
